# Screens as filed in PubChem.
# TDP2 absorb: TDP2 (human) inhibition, absorbance primary screen. O95551. recombinant TDP2, T5PNP hydrolysis, p-nitrophenol absorbance 415 nm. inhibition, % at 12.8 µM. 370,000 tested, 0.34% active;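 active = inhibition above the mean of all tested compounds plus 3 SD, set per campaign, cut at about 25% in these data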;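 note: 0% = DMSO with enzyme and 100% = buffer with substrate but no TDP2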
#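 Assay system: recombinant human TDP2 / Reagent: T5PNP substrate at 5 mM, a TopII-DNA adduct mimic / Measured by: epi absorbance from released p-nitrophenol / Evaluation: % inhibition relative to enzyme-containing and enzyme-free wells / Control set: enzyme-free and DMSO wells / Replicates: each compound tested once, singlicate / Schedule: enzyme reaction with compound for 2 h at 37 °C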
# NSD2 inh: inhibitors of human histone methyltransferase NSD2; O96028; NSD2 peptide methylation, AlphaScreen, 120 min; inhibition, % at 12.5 µM; 310,000 tested, 0.54% active; AID 743445; in the data active = inhibition above about 50%
# UHRF1 binding: blocks human UHRF1 binding to methylated DNA. Q96T88. UHRF1 binding to methylated oligo, TR-FRET. inhibition, % at 4.4 µM. 370,000 tested, 0.75% active. AID 687016; in the data active = inhibition above about 21%;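 note: UHRF1 SRA domain binding a hemimethylated CpG hairpin DNA probe; 0% = median of test compound wells and 100% = reference inhibitor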
# CASP6 VEID inh: caspase-6 (human) enzyme inhibition; 350,000 tested, 0.53% active; inhibition, % at 12.5 µM; P55212; purified caspase-6, Z-VEID-R110 cleavage fluorescence;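 active = mean inhibition across replicates at least about 35%, with every replicate also reaching that limit, limit read from the data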;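 note: 0% = median of neutral control wells and 100% = no fluorescence left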
# MBD2 inh: MBD2-methylated oligo binding inhibition; 370,000 tested, 0.31% active; TR-FRET, MBD2 binding to methylated oligonucleotide; inhibition, % at 4.4 µM; Q9UBB5; AID 686964; in the data active = inhibition above about 13%
# Target sequence (Q9UBB5 whole entry, looked up): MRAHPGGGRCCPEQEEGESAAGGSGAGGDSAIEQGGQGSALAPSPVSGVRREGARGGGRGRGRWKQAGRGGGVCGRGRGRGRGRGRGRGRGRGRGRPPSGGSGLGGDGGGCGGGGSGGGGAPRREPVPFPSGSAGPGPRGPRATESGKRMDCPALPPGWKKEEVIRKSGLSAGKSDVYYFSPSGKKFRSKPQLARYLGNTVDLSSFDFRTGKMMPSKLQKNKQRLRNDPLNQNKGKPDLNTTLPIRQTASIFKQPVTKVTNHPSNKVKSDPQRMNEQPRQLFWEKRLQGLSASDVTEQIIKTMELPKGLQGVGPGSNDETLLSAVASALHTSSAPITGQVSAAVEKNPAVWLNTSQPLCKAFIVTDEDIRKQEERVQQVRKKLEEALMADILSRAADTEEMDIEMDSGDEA
# LEDGF integ inh: blocks HIV-1 LEDGF/p75-dependent DNA integration | TR-FRET IN-LEDGF/p75 DNA integration, Eu/Cy5 | inhibition, % at 3.7 µM | 370,000 tested, 0.64% active;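 active = inhibition above the screen-wide mean plus 3 SD, cut at about 13% in these data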;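 note: signal is the Cy5 over europium emission ratio at 671 and 618 nm; 0% = plate median of compound wells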
# TDP2 inh conf: confirmation of human TDP2 inhibitors; shares compounds with TDP2 absorb; recombinant human TDP2, absorbance read-out; inhibition, % at 12.8 µM; 1,100 tested, 22% active; in the data active = inhibition above about 25%;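 note: 0% = vehicle with enzyme and 100% = no enzyme buffer only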
# IN multimer up: activates HIV-1 integrase multimerization in LEDGF counter-screen. shares compounds with LEDGF integ inh. 2,000 tested, 17% active. activation, % at 7.7 µM. TR-FRET HIV-1 integrase multimerization, biochemical; in the data active = activation above about 8.9%
# TR-FRET interf: TR-FRET optical interference, LEDGF/p75 integration counter-screen; shares compounds with LEDGF integ inh; TR-FRET optical interference counterscreen, HIV-1 IN multimerization; inhibition, % at 7.7 µM; 2,000 tested, under 10 active;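 active = inhibition above the mean over all tested compounds plus 3 SD, which no compound reached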;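 note: 0% = integrase with antibodies and DMSO and 100% = antibodies without integrase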
# IN-LEDGF confirm: LEDGF/p75-dependent HIV-1 integration inhibition, confirmation; inhibition, % at 3.7 µM; TR-FRET LEDGF/p75-dependent HIV-1 integration, biochemical; shares compounds with LEDGF integ inh; 2,000 tested, 36% active; in the data active = inhibition above about 14%
# AlphaScreen art: counter-screen for NSD2 inhibitors: AlphaScreen artifacts. AlphaScreen artifact counterscreen, preloaded methylated H4 peptide. shares compounds with NSD2 inh. AC35, µM (doses to about 10 µM), for the others: at the highest dose activity change, negative = signal loss. AID 1053174. 1,500 tested, 9.4% active; call rule not given here
# Starred values were filed as active, the others as inactive; / = not tested or not shown. A selection: hits, their analogues and other compounds. The true share with any hit is near 1.9%.
SMILES,TDP2 absorb,NSD2 inh,UHRF1 binding,CASP6 VEID inh,MBD2 inh,LEDGF integ inh,TDP2 inh conf,IN multimer up,TR-FRET interf,IN-LEDGF confirm,others
CCN(C(=O)c1cccc2c1-c1ccccc1C2=O)c1ccccc1,4,2,2,/,3,1,/,/,/,/,
CCOC(=O)c1c(C)oc2c1c(C=NCC1CCCO1)c(O)c1ccccc12 (configuration not stated),29*,99*,9,/,-5,17*,11,1,-3,-1,
C[C@H]1CN([C@@H](C)CO)C(=O)c2cc(NC(=O)Nc3ccc4c(c3)OCO4)ccc2O[C@H]1CN(C)C(=O)Nc1ccc(C(F)(F)F)cc1,/,/,/,-2,/,/,/,/,/,/,
COc1ccc(NC(=O)c2cc3ccccc3cc2OC)cc1,6,-2,2,0,0,0,/,/,/,/,
CO[C@H]1CN(C)C(=O)c2cc(NC(=O)c3ccc4c(c3)OCO4)ccc2OC[C@@H](C)N(CC2CC2)C[C@H]1C,/,/,/,-3,/,/,/,/,/,/,
CC(C)(C)c1nnc(N/N=C/c2ccccc2O)n(N)c1=O,-6,-9,-3,/,-1,-4,/,/,/,/,
COc1ccc(-c2ccc([C@H]3[C@@H](CO)N4CCCCN(S(=O)(=O)c5cccs5)C[C@@H]34)cc2)cc1,/,/,/,-5,/,/,/,/,/,/,
CC(=NNC(=S)Nc1cccc(C)c1)c1ccccn1,-7,/,-11,/,-1,-4,/,/,/,/,
Nc1ccc(S(=O)(=O)Nc2cnc3ccccc3n2)cc1,5,/,-1,9,-3,1,/,/,/,/,
COc1cc2c(cc1OC)C(=O)Cc1ccc3c(c1CN(C)CC2)OCO3,3,/,1,2,5,-2,/,/,/,/,
COc1cccc(/C=N/Nc2nnc(C)n2N)c1OCc1ccccc1Cl,54*,1,4,/,-5,41*,-4,1,-3,-3,
Clc1ccccc1N=Nc1ccccn1,42*,/,5,35,-1,25*,27*,1,-4,16*,
COc1ccc(-c2ccc([C@@H]3[C@@H](CO)N4C(=O)CN(C(=O)c5ccccc5)C[C@H]34)cc2)cc1,/,/,/,-1,/,/,/,/,/,/,
C[n+]1c2cc(N)ccc2cc2ccc(N)cc21,29*,/,-322,-293,0,40*,28*,20*,-70,45*,
CN1c2ccccc2C(C)(C)C12C=Nc1c(cc(N3CCOCC3)c3ccccc13)O2 (configuration not stated),53*,1,8,/,-7,14*,12,2,-6,-1,
COc1ccc(NC(=O)N[C@H]2CC[C@H](CCn3cc(-c4ccc(F)cc4)nn3)O[C@H]2CO)cc1,/,/,/,-1,/,/,/,/,/,/,
COC(=O)c1ccc2nc(-c3ccc(F)cc3)c(Cc3ccccc3OC)n2c1,-3,/,17,-1,4,-1,/,/,/,/,
O=C(/C=C/c1ccc(O)cc1)c1ccc(NC2=C(N3CCCCC3)C(=O)c3ccccc3C2=O)cc1,49*,13,9,3,-5,15*,45*,4,-13,30*,
CC=Cc1ccc2n(c1=O)C[C@@H]1[C@@H](CO)[C@H](C(=O)NCc3ccc(F)cc3)N(Cc3cncnc3)[C@H]21 (mixture of isomers),/,/,/,0,/,/,/,/,/,/,
CCOC(=O)N1CCC(NC(=O)c2cc(C(=O)NCc3cccc(Cl)c3)ccc2CO)CC1,-4,-6,-1,/,2,1,/,/,/,/,
CC(Nc1cccc2ccccc12)C(=O)N/N=C/c1ccccn1 (configuration not stated),26*,132*,4,/,-4,23*,4,3,-15,-4,AlphaScreen art=-8%
CN(C1=C(N2CCCCC2)C(=O)c2ccccc2C1=O)c1ccccc1,35*,0,5,/,9,16*,2,2,-11,3,
COc1ccc(NC(=O)N(C)C[C@H]2Oc3ccc(NC(=O)Nc4ccccc4)cc3CC(=O)N([C@H](C)CO)C[C@H]2C)cc1,/,/,/,-1,/,/,/,/,/,/,
COc1ccc(NC(=O)N(C)C[C@@H]2Oc3ccc(NS(=O)(=O)c4ccc(Cl)cc4)cc3C(=O)N([C@@H](C)CO)C[C@H]2C)cc1,/,/,/,1,/,/,/,/,/,/,
CC(C)Cc1nnc(NC(=O)CCC(=O)Nc2ccc(Cl)cc2)s1,9,-5,-1,0,-5,-2,/,/,/,/,
SMILES,TDP2 absorb,NSD2 inh,UHRF1 binding,CASP6 VEID inh,MBD2 inh,LEDGF integ inh,TDP2 inh conf,IN multimer up,TR-FRET interf,IN-LEDGF confirm,others
O=C(O)Cc1ccc(N2N=C(c3ccccc3)CC2=O)cc1,71*,-1,18,1,9,26*,5,1,-5,10,
CC(C)CSC1=NSC2=NC(=O)/C(=C\c3coc4ccccc4c3=O)C(=N)N12,1,12,-4,/,-6,5,/,/,/,/,
COc1cccc(-c2cc(=O)[nH][nH]2)c1,77*,34,7,1,0,21*,0,4,-21,8,
O=C(Nc1c(-c2ccc3c(c2)OCO3)[nH][nH]c1=O)c1cccc(C(F)(F)F)c1,55*,/,14,4,2,20*,9,2,-11,-3,
Cn1c(CNc2ccc(O)cc2)nc2ccccc21,35*,3,7,5,-6,16*,1,5,-20,-2,
COC(=O)c1ccc2cc(OC)c(OC)cc2c1,1,-2,-3,1,-4,1,/,/,/,/,
Cc1ccc(NC2=C(N3CCCCC3)C(=O)c3ccccc3C2=O)cc1,56*,51*,14,/,-2,17*,61*,1,-4,38*,
CC1=CC2(O)OCCN(CCO)C2=CC1=O (configuration not stated),32*,14,10,19,2,31*,9,4,-19,14*,
Cc1ccc(C(=O)Nc2c(-c3ccc(Cl)cc3)[nH][nH]c2=O)cc1,61*,/,4,6,2,14*,27*,4,-12,1,
O=C(C[C@H]1CC[C@@H]2[C@H](COC[C@@H](O)CN2C(=O)Nc2cccc(Cl)c2)O1)NCCCN1CCOCC1,/,/,/,-1,/,/,/,/,/,/,
CCOC(=O)Cn1nc(-c2ccccc2)nc1-c1ccccc1,-3,-5,0,/,-3,2,/,/,/,/,
O=C1C(N2CCOCC2)=C(n2nnc3ccccc32)C(=O)c2ccccc21,50*,117*,-4,/,-14,40*,64*,3,-11,45*,
